These results are taken from publication PMC7302971 (Bioorganic chemistry, 2020).

One assay has as its target HDAC5 (Homo sapiens, UniProt Q9UQL6). Kind of assay: HDAC enzyme activity assay. Type of assay: biochemical. Put shortly: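 Commercial HDAC5 was preincubated with serial inhibitor dilutions for 60 min at 30 °C in Tris-HCl pH 8.0 buffer. Reaction used 20 μM Boc-Lys(trifluoroacetyl)-AMC for 60 min at 30 °C and was stopped with 1.7 μM SATFMK. Trypsin development followed, then AMC fluorescence at 350/450 nm. IC50 came from a four-parameter logistic fit.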

In another assay the target is T1, HDAC7 (Homo sapiens, UniProt Q8WUI4).
T1 sequence (Q8WUI4 1-952): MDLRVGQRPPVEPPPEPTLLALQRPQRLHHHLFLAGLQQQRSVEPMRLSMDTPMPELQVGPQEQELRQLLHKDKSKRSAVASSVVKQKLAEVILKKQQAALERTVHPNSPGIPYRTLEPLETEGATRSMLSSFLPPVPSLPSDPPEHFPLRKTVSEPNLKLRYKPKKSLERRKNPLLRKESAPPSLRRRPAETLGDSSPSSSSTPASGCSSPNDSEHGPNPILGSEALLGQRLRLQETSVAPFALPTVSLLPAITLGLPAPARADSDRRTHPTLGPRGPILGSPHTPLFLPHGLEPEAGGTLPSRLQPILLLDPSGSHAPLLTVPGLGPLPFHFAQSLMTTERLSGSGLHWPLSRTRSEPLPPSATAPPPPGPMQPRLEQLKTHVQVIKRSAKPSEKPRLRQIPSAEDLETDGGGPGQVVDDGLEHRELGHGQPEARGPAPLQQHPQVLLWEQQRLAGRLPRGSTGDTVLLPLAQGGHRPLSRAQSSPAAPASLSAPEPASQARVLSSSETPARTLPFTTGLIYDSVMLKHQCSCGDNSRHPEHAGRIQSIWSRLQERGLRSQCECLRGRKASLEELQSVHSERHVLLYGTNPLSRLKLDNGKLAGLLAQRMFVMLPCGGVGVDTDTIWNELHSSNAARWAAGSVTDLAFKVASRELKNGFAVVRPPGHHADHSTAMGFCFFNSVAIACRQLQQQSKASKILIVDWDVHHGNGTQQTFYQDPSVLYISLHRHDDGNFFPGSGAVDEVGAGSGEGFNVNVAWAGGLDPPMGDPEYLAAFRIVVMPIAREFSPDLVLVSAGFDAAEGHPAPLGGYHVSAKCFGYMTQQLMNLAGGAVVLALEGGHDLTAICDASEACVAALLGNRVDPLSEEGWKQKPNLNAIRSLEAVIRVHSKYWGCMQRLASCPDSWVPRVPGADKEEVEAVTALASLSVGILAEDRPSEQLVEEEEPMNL
The assay is described as follows: HDAC enzyme activity assay. Type of assay: biochemical. The method, boiled down: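 Commercial HDAC7 was preincubated with serial inhibitor dilutions for 60 min at 30 °C in 25 mM Tris-HCl pH 8.0, 75 mM KCl and 0.001% Pluronic F-127. The AMC-substrate reaction ran 60 min at 30 °C, followed by trypsin development and fluorescence reading at Ex 350/Em 450 nm. IC50 came from a four-parameter logistic fit.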

For a further assay, the target named is HDAC3 (Homo sapiens, UniProt O15379). The assay is described as follows: HDAC enzyme activity assay. The class given is biochemical. Put shortly: (§1)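 Commercial enzyme was preincubated with serial inhibitor dilutions for 60 min at 30 °C in 25 mM Tris-HCl pH 8.0, 75 mM KCl and 0.001% Pluronic F-127. Reaction was started with 50 μM Boc-Lys(acetyl)-AMC, run 60 min at 30 °C, and stopped with 4.17 μM SAHA. Trypsin (0.4 mg/ml) released AMC, read at Ex 350/Em 450 nm. IC50 came from a four-parameter logistic fit.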

Another assay concerns KCL-22 leukemia cells. The assay is described as follows: Differential Nuclear Staining. Particulars: Homo sapiens, KCL-22, 48 h. Type of assay: cell-based, human. Put shortly:
(§2)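 Cells were seeded at 10,000/well and exposed to test compound for 48 h at 1% (v/v) final DMSO. The first screen used a single concentration with controls in quadruplicate. Dose-response used 0.5–100 μM in triplicate. Controls: DMSO vehicle, hydrogen peroxide (positive), untreated (negative). Hoechst 33342 plus PI were added 2 h before automated imaging, and colocalised signal was scored as dead. […] Two-tailed t-test versus DMSO.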

For a further assay, the target named is HDAC1 (Homo sapiens, UniProt Q13547). The assay is described as follows: HDAC enzyme activity assay. Type of assay: biochemical. Put shortly: as §1
The next assay deals with T2, HDAC8 (Homo sapiens, UniProt Q9BY41).
T2 sequence (Q9BY41 1-377): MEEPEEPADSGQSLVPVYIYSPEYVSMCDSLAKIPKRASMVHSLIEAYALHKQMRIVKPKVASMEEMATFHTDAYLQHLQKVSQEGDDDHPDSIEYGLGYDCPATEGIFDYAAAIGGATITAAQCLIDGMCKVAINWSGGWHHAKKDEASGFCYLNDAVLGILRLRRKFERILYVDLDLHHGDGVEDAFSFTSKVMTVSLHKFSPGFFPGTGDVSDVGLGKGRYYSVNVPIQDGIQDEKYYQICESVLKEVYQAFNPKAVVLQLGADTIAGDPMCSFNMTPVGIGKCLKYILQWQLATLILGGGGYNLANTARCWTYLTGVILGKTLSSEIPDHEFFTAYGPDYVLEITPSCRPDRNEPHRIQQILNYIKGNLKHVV
The assay is described as follows: Thermal shift assay. The class given is binding.

Another assay deals with K-562 leukemia cells. Kind of assay: Differential Nuclear Staining. The class given is cell-based, human. The method, boiled down:
as §2

The target in a further assay is HDAC4 (Homo sapiens, UniProt P56524). The assay is described as follows: HDAC enzyme activity assay. Type of assay: biochemical. Particulars: for remaining activity at 50 µM: read-out: Residual HDAC4 activity at 50 μM. Put shortly:
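HDAC4 and HDAC8 were in-house recombinant enzymes. Each was preincubated with inhibitor, either a single 50 μM screen or serial dilutions, for 60 min at 30 °C in Tris-HCl pH 8.0/KCl/Pluronic buffer. Substrate was 20 μM Boc-Lys(trifluoroacetyl)-AMC for 60 min at 30 °C, stopped with 1.7 μM SATFMK, and developed with trypsin. AMC fluorescence was read at 350/450 nm and reported as residual activity or as IC50 from a four-parameter logistic fit.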

The next assay concerns the target HDAC2 (Homo sapiens, UniProt Q92769). The assay is described as follows: HDAC enzyme activity assay. Type of assay: biochemical. Put shortly:
as §1

For a further assay, the system named is CEM cells. Kind of assay: Apoptosis by annexin V-FITC/PI flow cytometry. The class given is cell-based, human. Particulars: compound at CC50 (IC50) concentration, 24 h. The method, boiled down: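 CEM cells were seeded in 24-well plates and held overnight at 37 °C in CO2. Medium was replaced and cells were exposed to test compound for 24 h. Controls were untreated cells and 1% DMSO. Cells were PBS-washed and spun at 500 × g for 5 min at 4 °C, then resuspended in ice-cold binding buffer with annexin V-FITC and PI. They were kept 15 min on ice in the dark, diluted, and read by flow cytometry for live and apoptotic fractions.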

Another assay has as its system CEM leukemia cells. The assay is described as follows: Differential Nuclear Staining. Type of assay: cell-based, human. Particulars: 48 h. The method, boiled down: as §2
Where [1] appears, read: read-out: IC50 HDAC4, HDAC panel, no unit in table, text b26: micromolar range.

SMILES strings stand for the structures. Where two headings read alike, the source gives them in different places.

HDAC4, sequence (P56524 648-1057 limits assumed): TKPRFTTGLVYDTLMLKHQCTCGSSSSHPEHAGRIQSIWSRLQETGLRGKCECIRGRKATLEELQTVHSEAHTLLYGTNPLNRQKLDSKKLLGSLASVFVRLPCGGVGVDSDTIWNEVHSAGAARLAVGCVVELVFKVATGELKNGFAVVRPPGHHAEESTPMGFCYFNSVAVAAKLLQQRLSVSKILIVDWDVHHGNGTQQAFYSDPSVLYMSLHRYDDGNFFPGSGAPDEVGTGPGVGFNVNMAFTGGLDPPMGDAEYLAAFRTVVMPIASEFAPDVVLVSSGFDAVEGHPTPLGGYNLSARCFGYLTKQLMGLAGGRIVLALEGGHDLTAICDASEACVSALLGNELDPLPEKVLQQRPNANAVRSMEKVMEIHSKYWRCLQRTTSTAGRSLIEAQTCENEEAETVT
HDAC1, sequence (Q13547 whole entry): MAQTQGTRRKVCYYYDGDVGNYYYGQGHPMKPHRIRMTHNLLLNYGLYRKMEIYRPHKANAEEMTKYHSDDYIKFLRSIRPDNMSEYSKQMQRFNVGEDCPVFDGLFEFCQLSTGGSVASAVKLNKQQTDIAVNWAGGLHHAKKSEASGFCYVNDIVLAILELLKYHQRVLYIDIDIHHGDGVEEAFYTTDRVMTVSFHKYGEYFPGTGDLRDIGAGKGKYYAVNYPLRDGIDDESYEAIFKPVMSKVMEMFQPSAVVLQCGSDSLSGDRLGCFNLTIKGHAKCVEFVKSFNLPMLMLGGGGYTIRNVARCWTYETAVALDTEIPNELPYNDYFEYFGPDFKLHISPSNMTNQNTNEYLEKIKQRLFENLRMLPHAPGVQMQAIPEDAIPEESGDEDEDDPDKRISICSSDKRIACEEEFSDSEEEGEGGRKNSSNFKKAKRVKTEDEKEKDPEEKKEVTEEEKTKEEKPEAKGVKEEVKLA
HDAC3, sequence (O15379 whole entry): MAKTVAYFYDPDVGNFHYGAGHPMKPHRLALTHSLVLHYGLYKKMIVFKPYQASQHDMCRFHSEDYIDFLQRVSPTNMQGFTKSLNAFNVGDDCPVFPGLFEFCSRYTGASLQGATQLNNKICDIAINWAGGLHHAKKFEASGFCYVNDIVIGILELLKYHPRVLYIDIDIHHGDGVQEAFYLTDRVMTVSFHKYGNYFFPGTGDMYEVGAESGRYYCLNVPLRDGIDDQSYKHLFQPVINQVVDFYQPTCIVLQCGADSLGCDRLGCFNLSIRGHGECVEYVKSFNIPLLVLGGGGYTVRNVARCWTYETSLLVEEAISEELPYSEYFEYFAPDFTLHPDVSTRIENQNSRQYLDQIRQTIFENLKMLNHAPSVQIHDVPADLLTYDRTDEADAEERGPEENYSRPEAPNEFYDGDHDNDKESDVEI
HDAC3, sequence (Q9Y618 395-489 partner limits assumed): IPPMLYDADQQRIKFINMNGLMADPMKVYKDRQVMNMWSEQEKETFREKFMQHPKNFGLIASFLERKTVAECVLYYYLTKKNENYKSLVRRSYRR
HDAC5, sequence (Q9UQL6 whole entry): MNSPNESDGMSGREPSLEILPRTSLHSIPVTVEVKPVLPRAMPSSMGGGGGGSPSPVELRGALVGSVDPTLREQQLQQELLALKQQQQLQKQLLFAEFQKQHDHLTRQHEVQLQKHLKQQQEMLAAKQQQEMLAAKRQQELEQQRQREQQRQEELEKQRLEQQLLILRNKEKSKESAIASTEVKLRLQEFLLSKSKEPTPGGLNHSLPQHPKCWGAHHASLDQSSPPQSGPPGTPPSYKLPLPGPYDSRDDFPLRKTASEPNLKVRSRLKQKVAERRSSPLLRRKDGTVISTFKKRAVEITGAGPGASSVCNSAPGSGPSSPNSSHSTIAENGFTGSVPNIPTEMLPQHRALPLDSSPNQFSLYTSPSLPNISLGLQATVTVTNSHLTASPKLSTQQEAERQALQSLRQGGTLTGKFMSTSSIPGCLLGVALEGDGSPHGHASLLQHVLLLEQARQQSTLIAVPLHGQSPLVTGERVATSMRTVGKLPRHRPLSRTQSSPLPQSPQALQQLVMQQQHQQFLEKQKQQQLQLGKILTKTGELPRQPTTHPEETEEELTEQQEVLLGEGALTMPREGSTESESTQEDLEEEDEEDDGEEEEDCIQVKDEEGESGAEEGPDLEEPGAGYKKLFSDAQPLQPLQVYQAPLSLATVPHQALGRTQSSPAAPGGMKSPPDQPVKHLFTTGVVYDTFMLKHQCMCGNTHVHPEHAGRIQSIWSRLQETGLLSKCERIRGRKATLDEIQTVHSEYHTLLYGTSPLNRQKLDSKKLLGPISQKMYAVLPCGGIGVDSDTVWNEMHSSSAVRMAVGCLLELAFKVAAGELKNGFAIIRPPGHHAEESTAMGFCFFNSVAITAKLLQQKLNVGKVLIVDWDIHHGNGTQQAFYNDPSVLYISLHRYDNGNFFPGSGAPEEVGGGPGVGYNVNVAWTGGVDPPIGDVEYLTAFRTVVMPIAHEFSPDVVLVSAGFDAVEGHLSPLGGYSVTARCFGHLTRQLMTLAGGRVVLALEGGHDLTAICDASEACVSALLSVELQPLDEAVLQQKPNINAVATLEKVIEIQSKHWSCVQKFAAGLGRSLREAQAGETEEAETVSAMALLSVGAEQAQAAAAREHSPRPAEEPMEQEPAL
HDAC2, sequence (Q92769 whole entry): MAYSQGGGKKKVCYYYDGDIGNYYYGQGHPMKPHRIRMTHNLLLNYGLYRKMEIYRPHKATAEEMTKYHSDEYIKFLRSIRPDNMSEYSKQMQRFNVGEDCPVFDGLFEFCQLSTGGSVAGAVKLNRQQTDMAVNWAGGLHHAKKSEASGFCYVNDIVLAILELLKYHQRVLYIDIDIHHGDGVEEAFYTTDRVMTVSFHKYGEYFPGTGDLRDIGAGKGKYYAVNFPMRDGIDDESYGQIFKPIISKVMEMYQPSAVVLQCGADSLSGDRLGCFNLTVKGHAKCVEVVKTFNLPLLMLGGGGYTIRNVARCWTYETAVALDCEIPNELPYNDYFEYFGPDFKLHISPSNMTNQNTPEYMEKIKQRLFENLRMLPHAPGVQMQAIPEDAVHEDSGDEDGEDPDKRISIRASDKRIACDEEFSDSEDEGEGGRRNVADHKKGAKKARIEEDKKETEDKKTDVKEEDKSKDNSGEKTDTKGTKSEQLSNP

Turning to `Cc1c(NC(=O)CN2C(=O)SC(=Cc3ccccn3)C2=O)c(=O)n(-c2ccccc2)n1C` [Compound P10, N-(1,5-dimethyl-3-oxo-2-phenyl-2,3-dihydro-1H-pyrazol-4-yl)-2-(2,4-dioxo-5-(pyridin-2-ylmethylene)thiazolidin-3-yl)acetamide], the IC50 against HDAC5 was 43 µM; against HDAC7, more than 50 µM; against HDAC3, more than 50 µM; against HDAC1, more than 50 µM; against HDAC4, more than 50 µM; at HDAC4 (setting [1]), more than 50 µM. In addition, the 50% inhibitory concentration (IC50) at HDAC2 was determined as 45 µM. This molecule showed a half-maximal cytotoxic concentration (CC50) in the assay on KCL-22 leukemia cells of 17.4 ± 2.4 µM. Besides, the “Thermal shift (ΔT), stabilizing effect on HDAC8” value at HDAC8 is recorded as “did not confer significant stability to the protein”. Besides, the “cell death at 100 μM” value in the assay on K-562 leukemia cells (K562, DNS assay, 48 h, 100 μM) turned out to be 27.06% cell death at 100 μM; in the assay on CEM leukemia cells (CEM, DNS assay, 100 μM), 2.39% cell death at 100 μM. In addition, the remaining activity at 50 µM on HDAC4 was determined as 76%. This molecule displayed a live cells with CEM cells of 29.89%. Further, in the assay on CEM cells, the “percent of apoptotic cells” value is 55.19%.

For `O=C(CN1C(=O)SC(=Cc2ccccn2)C1=O)Nc1nc2ccccc2s1` [Compound P19, N-(benzo[d]thiazol-2-yl)-2-(2,4-dioxo-5-(pyridin-2-ylmethylene)thiazolidin-3-yl)acetamide], the IC50 against HDAC5, against HDAC7, against HDAC3, against HDAC1, against HDAC4 and on HDAC4 (setting [1]) was more than 50 µM in each case. The molecule also came in with a concentration for half-maximal inhibition (IC50) against HDAC2 of 41 µM. For the same molecule, the CC50 in the assay on KCL-22 leukemia cells is 43.2 ± 0.23 µM; with K-562 leukemia cells (Homo sapiens, K562, 48 h), 85.4 ± 3.25 µM; in the assay with CEM leukemia cells (Homo sapiens) it was 79.9 ± 3.74 µM. Besides, at HDAC8, the “Thermal shift (ΔT), stabilizing effect on HDAC8” value is “about 0.3 °C”. At HDAC4, the remaining activity at 50 µM came to 97%. The live cells in the assay on CEM cells is reported as 30.86%. The “percent of apoptotic cells” value in the assay on CEM cells is 60.97%.
